PAX8 inh HTS = inhibitors of PAX8 transcriptional activity in RMG-I cells; RMG-I TPO-luciferase reporter, SteadyGlo, 24 h; inhibition, % at 12.6 µM; 360,000 tested, 1.2% active;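 active = mean replicate inhibition at least 60% with every replicate also reaching 60%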;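 also: luciferase light reporting Pax8 driven TPO promoter activity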
PGC1a acetyl inh = PGC1a acetylation modulation, inhibitor mode | inhibition, % at 15.6 µM | AID 651687 | U2OS PGC1a acetylation, AlphaScreen anti-acetyl-lysine; with virally co-expressed GCN5 acetyltransferase | 350,000 tested, 0.17% active;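 active = every replicate shows inhibition of at least 40%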
FN deposition inh = fibronectin deposition inhibition. inhibition, % at 12.6 µM. AH1F fibroblasts, Alexa488-fibronectin deposition fluorescence, overnight. 350,000 tested, 0.086% active;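 active = mean inhibition across replicates of 30% or more, regardless of how many single replicates reach that level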
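Assay system: AH1F fibroblasts / Quantity: 10000 cells per well / Medium: DMEM plus 2% serum, read in PBS / Reagent: labelled fibronectin 24 nM / Dosing: single dose, pinned / Times: 1 h cell attachment, overnight exposure to compound and label / Signal: fluorescence, ex 485 nm, em 525 nm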
EWS-Fli block = blocks EWS/Fli oncoprotein-driven transcription; A673 NR0B1-luciferase reporter, viability-normalised; inhibition, % at 12.6 µM; 350,000 tested, 0.67% active; AID 651661;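 active = mean inhibition of at least 50% after viability correction, with every replicate also passing that limit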;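 also: firefly luciferase signal divided by Alamar Blue viability fluorescence both relative to DMSO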
FGF22 binding = FGF22 (human) thermal shift binding; Q9HCT0; activity (Tm shift, normalised), % at 9.99 µM; 340,000 tested, 1.5% active; AID 651658; recombinant FGF22 thermal shift, SYPRO orange fluorescence; percent of sucrose octasulfate shift, DMSO zero;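 active = mean Tm shift, scaled 0 neutral to 100 positive control, at about 1.3% or above, every replicate too, limit read from the data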
Target sequence (Q9HCT0 whole entry, looked up): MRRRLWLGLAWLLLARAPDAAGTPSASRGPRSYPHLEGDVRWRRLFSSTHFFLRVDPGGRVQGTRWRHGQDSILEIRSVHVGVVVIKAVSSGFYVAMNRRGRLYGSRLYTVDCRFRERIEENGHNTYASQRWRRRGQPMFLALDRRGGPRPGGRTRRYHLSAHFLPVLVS
HIV Env fusion = inhibitors of HIV Env-mediated cell fusion. HeLa-JRFL Env/CEM21 cell fusion, luciferase. inhibition, % at 12.3 µM. AID 651610. 360,000 tested, 1.1% active;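 active = mean replicate inhibition score of at least 50 and every replicate individually at or above 50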
Hits are given with their value; - = inactive; . = no result shown; + = active, no number; [ ] = remark or other dose. Compounds with a hit are over-represented: about 3.1% of the library has one in this group of screens.

SMILES | PAX8 inh HTS | PGC1a acetyl inh | FN deposition inh | EWS-Fli block | FGF22 binding | HIV Env fusion
Cc1cc(NC(=O)c2ccccc2NS(=O)(=O)c2c(C)c(C)cc(C)c2C)no1 | . | - | - | . | . | -
C[C@@H]1CN([C@H](C)CO)C(=O)Cc2cc(NC(=O)Nc3ccc(F)cc3)ccc2O[C@H]1CN(C)CC1CC1 | - | - | . | - | - | -
C[C@@H]1CN([C@H](C)CO)C(=O)c2cc(NS(=O)(=O)c3ccc(Cl)cc3)ccc2O[C@@H](C)CCCCO[C@@H]1CN(C)S(=O)(=O)c1ccc(Cl)cc1 | - | - | - | - | . | -
C[C@H](CO)N1C[C@H](C)[C@@H](CN(C)Cc2ccc(-c3ccccc3)cc2)Oc2ncc(-c3cccnc3)cc2C1=O | . | - | . | 69 | - | -
C[C@@H]1CN([C@@H](C)CO)C(=O)c2cc(NS(C)(=O)=O)ccc2O[C@@H](C)CCCCO[C@H]1CN(C)C(=O)c1ccccc1 | - | - | . | - | - | -
CO[C@H]1CC[C@H]2CCOc3c(C#N)cccc3C(=O)N(C)C[C@H](C)C(=O)N(C)C[C@@H]1O2 | - | - | - | - | - | -
Cc1cccc(NC(=S)N=Nc2c(O)n(C)c3ccc(S(=O)(=O)N4CCOCC4)cc23)c1 | . | . | - | - | - | 58.4
C[C@@H]1CN([C@@H](C)CO)C(=O)c2cccc(NC(=O)Nc3ccc4c(c3)OCO4)c2O[C@@H]1CN(C)S(=O)(=O)c1ccccc1 | - | - | . | - | - | -
CSc1ccccc1NC(=O)COC(=O)Cc1cccs1 | - | - | - | - | 43 | -
COc1ccc(C)cc1NC(=S)NNC(=O)c1c(Br)cnn1C | - | - | - | - | 44.2 | -
CCCC[C@@]1(C2CCCC2)Cc2cc(OCC(=O)O)c(Cl)c(Cl)c2C1=O | - | 95.0 | - | - | - | -
FC(F)(F)c1cnc(NNC(=S)Nc2ccccc2Cl)c(Cl)c1 | 74 | . | - | . | . | -
O=C1c2ccc3c4c(ccc(c24)C(=O)N1c1cccc(O)c1)CC3 | - | . | - | - | - | -
COc1ccc2c3c([nH]c2c1)[C@H](CO)N(C(=O)Nc1cccc(F)c1)CC31CN(S(=O)(=O)c2cccc(C)c2)C1 | . | . | . | - | - | 75[16.7 µM]
C[C@@H]1CN([C@H](C)CO)C(=O)c2cccc(NC(=O)Nc3ccc(C(F)(F)F)cc3)c2O[C@@H]1CN(C)S(C)(=O)=O | - | - | - | - | - | .
COc1cccc(C#Cc2ccc3c(c2)[C@@H]2[C@@H](CCN2C(=O)CC2CC2)[C@H](CO)N3)c1 | . | . | - | - | . | .
COc1ccc(CCNc2ccncn2)cc1 | . | . | - | . | . | 56
O=C(C[C@H]1CC[C@H]2[C@@H](COC[C@@H](O)CN2C(=O)Nc2ccccc2)O1)NC1Cc2ccccc2C1 | - | - | - | - | - | .
Cc1ccc(S(=O)(=O)N(C)C[C@@H]2OCCCC[C@H](C)Oc3ccc(NS(=O)(=O)c4ccc(Cl)cc4)cc3C(=O)N([C@H](C)CO)C[C@@H]2C)cc1 | 73.9 | - | - | - | - | -
Cc1cc(C(=O)N/N=C/c2cccnc2)c2ccccc2n1 | - | . | - | - | - | -
O=C(CCS(=O)(=O)c1ccccc1)Nc1nc2ccc(F)cc2s1 | 107 | . | - | - | - | -
Cc1noc(C)c1S(=O)(=O)Nc1ccc2c(c1)C(=O)N([C@H](C)CO)C[C@@H](C)[C@H](CN(C)S(=O)(=O)c1ccc(F)cc1)OCCCC[C@@H](C)O2 | - | - | . | - | - | -
O=[N+]([O-])c1cc(-c2ncccn2)c([N+](=O)[O-])s1 | - | 60.7 | - | 60.5 | - | -
O=[N+]([O-])c1ccc(S(=O)(=O)N2CCN(c3ccccn3)CC2)cc1 | - | - | - | - | 43 | -
CO[C@@H]1CC[C@H]2CCOc3ccc(C#N)cc3C(=O)N(C)C[C@@H](C)C(=O)N(C)C[C@@H]1O2 | - | . | - | - | - | -
SMILES | PAX8 inh HTS | PGC1a acetyl inh | FN deposition inh | EWS-Fli block | FGF22 binding | HIV Env fusion
COc1cc(/C=C/c2ccc3c(Br)cc(Br)c(O)c3n2)ccc1O | 73 | - | - | - | - | -
CC1(C)CC(N2CCCC2)=CC(=[N+]2CCCCCC2)C1 | 79 | . | . | - | - | -
O=C(CCNS(=O)(=O)c1cccc2nsnc12)NC1CCCc2ccccc21 (stereo unspecified) | - | . | - | . | . | -
O=C(COC(=O)COc1cccc2ccccc12)NCC(F)(F)F | - | . | - | - | 43 | -
CCCC#Cc1ccc([C@@H]2[C@@H](C#N)N(C(=O)C3CCCC3)[C@H]2CO)cc1 | - | - | - | - | - | -
COc1cccc(S(=O)(=O)N[C@@H]2C=C[C@H](CC(=O)NC3Cc4ccccc4C3)O[C@@H]2CO)c1 | . | - | - | - | - | .
CN(C)C(=O)c1cccc(-c2ccccc2[C@@H]2[C@H](C#N)N(C(=O)C3CC3)[C@H]2CO)c1 | - | - | - | - | - | .
O=C(c1cc2c(s1)CCCC2)N1CCN(Cc2ccc3c(c2)OCO3)CC1 | . | - | . | . | . | .
Cc1cc(C)c(C)c(S(=O)(=O)NC(C(=O)O)C(C)C)c1C (stereo unspecified) | - | - | - | - | 43 | -
CCCCCNCC(=O)Nc1cc(C(F)(F)F)ccc1OCCOC | - | . | - | - | 44 | -
C[C@H]1CN([C@@H](C)CO)C(=O)c2cc(C3=CCCCC3)cnc2O[C@@H]1CN(C)C(=O)Cc1cccnc1 | . | - | - | - | - | -
COCC(=O)N1[C@@H](C#N)[C@@H](c2ccccc2C2=CCCCC2)[C@@H]1CO | . | - | - | - | . | .
Cc1nonc1CN(C)C(=O)c1ccc(OC2CCN(C(=O)c3cccnc3)CC2)cc1 | - | - | - | - | 44.1 | -
Cc1ccccc1N(Cc1cc(=O)[nH]c2ccccc12)C(=O)CCl | 82.7 | . | - | - | - | -
COc1ccc2c3c([nH]c2c1)[C@H](CO)N(C(=O)Cc1ccccc1)CC31CN(C(=O)Cc2ccccc2)C1 | - | - | . | - | - | .
CCCn1c(SCC(=O)NC(=O)NC(C)(C)C)n[nH]c1=O | - | . | - | - | 43.2 | -
COc1ccc(C#Cc2ccc3c(c2)O[C@H](CN(C)C(=O)c2ccccn2)[C@H](C)CN([C@@H](C)CO)S3(=O)=O)cc1 | - | - | . | - | - | -
C[C@H](CO)N1C[C@H](C)[C@@H](CN(C)C)Oc2ccc(NC(=O)CCCCCC(=O)Nc3ccccc3N)cc2C1=O | - | - | - | - | - | .
CC(C)CC#Cc1ccc2c(c1)O[C@@H](CN(C)Cc1ccccc1F)[C@H](C)CN([C@H](C)CO)S2(=O)=O | . | - | - | - | - | .
C[C@@H]1CN([C@H](C)CO)C(=O)c2cc(C3=CCCCC3)cnc2O[C@H]1CN(C)Cc1cccnc1 | - | - | - | - | - | -
Cc1nonc1CN(C)C(=O)c1ccc(OC2CCN(Cc3ccccn3)CC2)cc1 | - | . | - | - | 44.0 | -
C[C@]1(C2CCCC2)Cc2cc(OCC(=O)O)c(Cl)c(Cl)c2C1=O | - | - | - | - | - | -
CCOC(=O)c1ccccc1NC(=O)Cn1c(-c2nonc2N)nc2ccccc21 | . | - | + | . | . | -
C[C@@H]1CCCCO[C@H](CN(C)C(=O)CCC(F)(F)F)[C@H](C)CN([C@@H](C)CO)C(=O)c2cc(NC(=O)NC3CCCCC3)ccc2O1 | . | - | . | - | - | -
COCCCNc1nnc(Cc2ccc(Cl)cc2)c(=O)[nH]1 | - | . | - | 58 | - | -
O=C(Cc1ccccc1)N1CC(=O)N2[C@H](C1)[C@@H](c1ccc(-c3ccc(F)cc3)cc1)[C@@H]2CO | - | - | - | - | - | .
O=C(Cc1ccccn1)NCC[C@H]1CC[C@@H](NS(=O)(=O)c2ccccc2)[C@H](CO)O1 | - | - | . | - | - | -
COc1ccc(CNC(=O)CN2CCN(S(=O)(=O)c3cccs3)CC2)cc1OC | - | - | - | - | 43.4 | -

Screening data as filed in PubChem.
